In assay [1] the target is T1, 5-hydroxytryptamine receptor 2C (Rattus norvegicus) (UniProt P08909).
T1 sequence (whole entry): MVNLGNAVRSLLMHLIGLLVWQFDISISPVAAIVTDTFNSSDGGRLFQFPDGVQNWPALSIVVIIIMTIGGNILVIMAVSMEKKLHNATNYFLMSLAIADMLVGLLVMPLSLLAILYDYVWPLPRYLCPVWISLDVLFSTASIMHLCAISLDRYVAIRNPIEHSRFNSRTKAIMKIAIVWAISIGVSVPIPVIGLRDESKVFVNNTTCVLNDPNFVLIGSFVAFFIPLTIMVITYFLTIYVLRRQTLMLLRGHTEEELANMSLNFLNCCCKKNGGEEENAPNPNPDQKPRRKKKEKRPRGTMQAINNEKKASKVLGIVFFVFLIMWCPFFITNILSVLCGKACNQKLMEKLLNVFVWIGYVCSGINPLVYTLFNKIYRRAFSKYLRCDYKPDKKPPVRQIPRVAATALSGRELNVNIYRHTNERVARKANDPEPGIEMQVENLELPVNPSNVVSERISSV
Description: Binding affinity towards rat 5-hydroxytryptamine 1C receptor using [3H]mesulergine as radioligand expressed in 293 cells. The assay is classed as cell-based. As to conditions: HEK293. Put shortly:
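Cloned rat 5-HT1C receptor expressed in 293 cells, labelled with [3H]mesulergine. Values are means ± SEM of n = 3 determinations.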

The nature of assay [2]: Selectivity ratio is Ki value of 5-HT2 receptor to that of 5-HT1c receptor. Put shortly: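 Ratio of Ki at 5-HT2 ([3H]ketanserin, rat frontal cortex) to Ki at 5-HT1C ([3H]mesulergine, rat clone in 293 cells). Each Ki is a mean of n = 3 determinations.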

With `Cn1ccc2c(NC(=O)Nc3ccncc3)cccc21`, the pK1 in assay [1] stood at 7.18. Further, the Selectivity in assay [2] came to 45.

In assay [1], `Cn1ccc2cccc(NC(=O)Nc3ccccc3)c21` returned a pK1 of less than 5.3.

Regarding `Cn1ccc2c(NC(=O)Nc3ccccn3)cccc21`, in assay [1], the pK1 was found to be 6.49. For the same molecule, the Selectivity in assay [2] is greater than 19.

Values taken from ChEMBL document CHEMBL1126642, “N-(1-methyl-5-indolyl)-N'-(3-pyridyl)urea hydrochloride: the first selective 5-HT1C receptor antagonist” (J Med Chem, 1993).
